Experimental data taken from ChEMBL document CHEMBL1138269, “Antimicrobial lexitropsins containing amide, amidine, and alkene linking groups” (J Med Chem, 2007).
≈ marks a conversion by molar mass, not a printed value.

How the values were obtained:
Assay type in all cases: functional
Staphylococcus aureus = assay: Antibacterial activity against methicillin-sensitive Staphylococcus aureus NCTC 6571
Summary of the method: (§1)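 Broth microdilution in Mueller-Hinton broth. Samples were dissolved in sterile water to 200 µg mL-1 as the working solution and doubling dilutions were made across rows. Plates were incubated at 37 °C and inspected visually, with resazurin added as growth indicator. MIC reported in µg mL-1.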

Enterococcus faecalis = assay: Antibacterial activity against Streptococcus faecalis NCTC 775; summary of the method: as §1
Aspergillus niger = assay: Antifungal activity against Aspergillus niger IMI 149007
Summary of the method: (§2)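 Antifungal microdilution in Sabouraud broth. Test sample at 200 µg mL-1 working solution in sterile water was serially doubled down successive rows. Incubation was at 25 °C, followed by visual growth check and addition of resazurin indicator. Read-out is MIC in µg mL-1.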

Candida albicans = assay: Antifungal activity against Candida albicans NCPF 3179; summary of the method: as §2
[1] = tested on: Mycolicibacterium fortuitum; assay: Antibacterial activity against Mycobacterium fortuitum NCTC 10394; summary of the method: as §1
[2] = Staphylococcus aureus, NCTC 6571, read-out: MIC
[3] = Enterococcus faecalis, NCTC 775, read-out: MIC
[4] = Candida albicans, read-out: MIC

| Compound | MIC (Staphylococcus aureus; [2]) | MIC (Enterococcus faecalis; [3]) | MIC (Aspergillus niger) | MIC (Candida albicans; [4]) | MIC [1] | MIC (Staphylococcus aureus) | MIC (Enterococcus faecalis) | MIC (Candida albicans) |
| --- | --- | --- | --- | --- | --- | --- | --- | --- |
| CC(=N)Nc1cc(C(=O)Nc2cc(C(=O)Nc3nc(C(=O)NCCCN(C)C)c(CCC(C)C)s3)n(C)c2)n(C)c1 | > 50 µg/mL | > 50 µg/mL | > 50 µg/mL | 50 µg/mL (≈ 85.7 µM) | > 50 µg/mL | – | – | – |
| CC(C)CCc1sc(NC(=O)c2cc(NC(=O)c3ccc(/C=C/c4cnc5ccccc5c4)cc3)cn2C)nc1C(=O)NCCN1CCOCC1 | > 50 µg/mL | > 50 µg/mL | > 50 µg/mL | 50 µg/mL (≈ 70.8 µM) | > 50 µg/mL | – | – | – |
| CN(C)CCCn1cnc(NC(=O)c2cc(NC(=O)c3cc(NC=O)cn3C)cn2C)c1 | > 50 µg/mL | > 50 µg/mL | > 50 µg/mL | > 50 µg/mL | > 50 µg/mL | – | – | – |
| CN(C)CCCNC(=O)c1cc(NC(=O)c2cc(NC(=O)c3cc(NC(=O)c4ccc(Cl)c(Cl)n4)cn3C)cn2C)cn1C | > 50 µg/mL | > 50 µg/mL | 50 µg/mL (≈ 77.8 µM) | 25 µg/mL (≈ 38.9 µM) | > 50 µg/mL | – | – | – |
| COc1cccc(C(=N)Nc2cc(C(=O)Nc3cc(C(=O)Nc4cc(C(=O)NCCN5CCOCC5)n(C)c4)n(C)c3)n(C)c2)c1 | > 50 µg/mL | > 50 µg/mL | > 50 µg/mL | > 50 µg/mL | > 50 µg/mL | – | – | – |
| CN(C)CCCNC(=O)c1cc(NC(=O)c2cc(NC(=O)c3cc(/C=C/c4ccc5ccccc5n4)cn3C)cn2C)cn1C | > 50 µg/mL | > 50 µg/mL | 50 µg/mL (≈ 82.4 µM) | 25 µg/mL (≈ 41.2 µM) | > 50 µg/mL | – | – | – |
| Cn1cc(NC(=O)c2cc(NC(=O)c3ccc(/C=C/c4nc5ccccc5o4)cc3)cn2C)cc1C(=O)NCCN1CCOCC1 (stereo in doubt; 72) | – | – | – | – | – | 3 µg/mL (≈ 4.83 µM) | 3 µg/mL (≈ 4.83 µM) | 50 µg/mL (≈ 80.4 µM) |
| CC(C)CCc1sc(NC(=O)c2cc(NC(=O)c3ccc(/C=C/c4ccc5ccccc5c4)cc3)cn2C)nc1C(=O)NCCN1CCOCC1 | > 50 µg/mL | > 50 µg/mL | > 50 µg/mL | > 50 µg/mL | > 50 µg/mL | – | – | – |
| CC(C)CCc1sc(NC(=O)c2cc(NC(=O)c3ccc(/C=C/c4cc5ccccc5nc4Cl)cc3)cn2C)nc1C(=O)NCCN1CCOCC1 | > 50 µg/mL | > 50 µg/mL | > 50 µg/mL | > 50 µg/mL | > 50 µg/mL | – | – | – |

Now from value to molecule, other results behind:

| MIC (Staphylococcus aureus; [2]) | MIC (Enterococcus faecalis; [3]) | MIC (Aspergillus niger) | MIC (Candida albicans; [4]) | MIC [1] | Compound | MIC (Staphylococcus aureus) | MIC (Enterococcus faecalis) | MIC (Candida albicans) |
| --- | --- | --- | --- | --- | --- | --- | --- | --- |
| > 50 µg/mL | > 50 µg/mL | > 50 µg/mL | > 50 µg/mL | > 50 µg/mL | COc1cccc(C(=O)Nc2ccc(C(=O)Nc3cc(C(=O)Nc4cc(C(=O)NCCN5CCOCC5)n(C)c4)n(C)c3)cc2)c1 | – | – | – |
| 50 µg/mL (≈ 79.1 µM) | > 50 µg/mL | > 50 µg/mL | > 50 µg/mL | > 50 µg/mL | Cn1cc(NC(=O)c2cc(NC(=O)c3ccc(/C=C/c4ccc5ccccc5n4)cc3)cn2C)cc1C(=O)NCCN1CCOCC1 | – | – | – |
| 50 µg/mL (≈ 90 µM) | 50 µg/mL (≈ 90 µM) | 50 µg/mL (≈ 90 µM) | > 50 µg/mL | > 50 µg/mL | CC(=N)Nc1cc(C(=O)Nc2cc(C(=O)Nc3nc(C(=O)NCCCN(C)C)c(C(C)C)s3)n(C)c2)n(C)c1 | – | – | – |
| 13 µg/mL (≈ 20.5 µM) | 13 µg/mL (≈ 20.5 µM) | > 50 µg/mL | > 50 µg/mL | > 50 µg/mL | COc1cccc(C(=O)Nc2nc(C(=O)Nc3cc(C(=O)Nc4cc(C(=O)NCCC(=N)N)n(C)c4)n(C)c3)c(C(C)C)s2)c1 | – | – | – |
| 25 µg/mL (≈ 39.6 µM) | > 50 µg/mL | > 50 µg/mL | > 50 µg/mL | > 50 µg/mL | Cn1cc(NC(=O)c2cc(NC(=O)c3ccc(/C=C/c4ccc5ccccc5c4)cc3)cn2C)cc1C(=O)NCCN1CCOCC1 | – | – | – |
| 13 µg/mL (≈ 20.1 µM) | 50 µg/mL (≈ 77.2 µM) | 50 µg/mL (≈ 77.2 µM) | > 50 µg/mL | > 50 µg/mL | COc1cccc(C(=N)Nc2cc(C(=O)Nc3cc(C(=O)Nc4nc(C(=O)NCCCN(C)C)c(C(C)C)s4)n(C)c3)n(C)c2)c1 | – | – | – |
| 6 µg/mL (≈ 8.95 µM) | 50 µg/mL (≈ 74.6 µM) | 50 µg/mL (≈ 74.6 µM) | > 50 µg/mL | > 50 µg/mL | CC(C)n1cc(NC(=O)c2cc(NC(=O)c3ccc(Cl)c(Cl)n3)cn2C)cc1C(=O)Nc1cc(C(=O)NCCCN(C)C)n(C)c1 | – | – | – |
| 25 µg/mL (≈ 41.5 µM) | > 50 µg/mL | 25 µg/mL (≈ 41.5 µM) | > 50 µg/mL | > 50 µg/mL | COc1cccc(C(=N)Nc2cc(C(=O)Nc3cc(C(=O)Nc4cc(C(=O)NCCCN(C)C)n(C)c4)n(C)c3)n(C)c2)c1 | – | – | – |
| 25 µg/mL (≈ 39.2 µM) | 25 µg/mL (≈ 39.2 µM) | > 50 µg/mL | > 50 µg/mL | > 50 µg/mL | Cn1cc(NC(=O)c2cc(NC(=O)c3ccc(/C=C/c4nc5ccccc5s4)cc3)cn2C)cc1C(=O)NCCN1CCOCC1 | – | – | – |
| 5 µg/mL (≈ 9.21 µM) | 10 µg/mL (≈ 18.4 µM) | 76 µg/mL (≈ 140 µM) | 76 µg/mL (≈ 140 µM) | 19 µg/mL (≈ 35 µM) | CC(C)c1sc(NC(=O)c2cc(NC(=O)c3cc(NC=O)cn3C)cn2C)nc1C(=O)NCCCN(C)C | – | – | – |
